Drawing on ChEMBL document CHEMBL1142668, “Synthesis and biological evaluation of neutral and zwitterionic 3-carboranyl thymidine analogues for boron neutron capture therapy” (J Med Chem, 2005), this text covers Phosphorylation rate and Retention time for 17 compounds.

The test system of one series is L929. The series is described as follows: Mean phosphorylation rate of 10 uM compound by recombinant human thymidine kinase 1 (cytosolic) expressing wild type L929 tumor cells. Format: functional. The procedure, abridged:
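Purified recombinant human TK1 (50 ng) with 10 µM substrate, final DMSO 1%, 100 µM ATP spiked with 0.03 µM [γ-32P]-ATP, in 50 mM Tris-HCl pH 7.6, 5 mM MgCl2, 125 mM KCl, 10 mM DTT, 0.5 mg/mL BSA. Run at 37 °C for 20 min, then 95 °C for 2 min. Products separated by PEI-cellulose TLC and read by phosphorimager. Rate expressed relative to thymidine, using one enzyme batch.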

Series [1] is described as follows: Mean retention time in reversed phase HPLC (RP-18). In kind it is ADME.

Take N5-20H: the Phosphorylation rate in the series with L929 (Mus musculus) stood at 41%.

Take “3-[5-(7-Ammonium-nido-m-carboran-1-yl)pentan-1-yl]thymidine”: the Phosphorylation rate with L929 (Mus musculus) was 50.7%.

Turning to “3-[2-(7-Ammonium-nido-m-carboran-1-yl)ethoxyethyl]-thymidine”, the Phosphorylation rate in the series with L929 (Mus musculus) was 75.1%.

For `Cc1cn([C@H]2C[C@H](N=[N+]=[N-])[C@@H](CO)O2)c(=O)[nH]c1=O` [ZIDOVUDINE], the Phosphorylation rate in the series with L929 is 52%. For the same compound, the Retention time in series [1] came out at 12.22 min.

As to “3-[2-(7-Amino-closo-m-carboran-1-yl)-ethan-1-yl]thymidine”, the Phosphorylation rate in the series on L929 (Mus musculus) was determined as 71.9%.

Turning to `Cc1cn([C@H]2C[C@H](O)[C@@H](CO)O2)c(=O)[nH]c1=O` [DOXRIBTIMINE], the Phosphorylation rate in the series on L929 came to 100%. Besides, in series [1], the Retention time stood at 8.72 min.

For the compound “3-[5-(7-Amino-closo-m-carboran-1-yl)pentan-1-yl]thymidine”, the Phosphorylation rate in the series with L929 (Mus musculus) is 45.1%.

In the case of “3-[(closo-o-Caboran-1-yl)methyl]thymidine”, the Phosphorylation rate with L929 (Mus musculus) came to 9.6%.

Consider “3-[3-(7-Amino-closo-m-carboran-1-yl)propan-1-yl]thymidine”, for which the Phosphorylation rate in the series with L929 (Mus musculus) was found to be 58.2%.

Take “3-[4-(7-Ammonium-nido-m-carboran-1-yl)butan-1-yl]-thymidine”: the Phosphorylation rate with L929 (Mus musculus) was found to be 63.8%.

As for “3-[6-(7-Ammonium-nido-m-carboran-1-yl)hexan-1-yl]-thymidine”, in the series with L929 (Mus musculus), the Phosphorylation rate was 45.4%.

As for “3-[4-(7-Amino-closo-m-carboran-1-yl)butan-1-yl]thymidine”, the Phosphorylation rate in the series with L929 (Mus musculus) was 58%.

With “3-[2-(7-Ammonium-nido-m-carboran-1-yl)ethan-1-yl]-thymidine”, in the series on L929 (Mus musculus), the Phosphorylation rate worked out at 89.4%.

For the compound “3-[5-(7-Amino-closo-m-carboran-1-yl)hexan-1-yl]thymidine”, the Phosphorylation rate in the series on L929 (Mus musculus) was 14.2%.

As for `C#CCn1c(=O)c(C)cn([C@H]2CC(O)[C@@H](CO)O2)c1=O` (single isomer, unassigned), in the series on L929, the Phosphorylation rate amounted to 102%. Moreover, the Retention time in series [1] worked out at 11.79 min.

For “3-[2-(7-Amino-closo-m-carboran-1-yl)ethoxyethyl]thymidine”, the Phosphorylation rate in the series with L929 (Mus musculus) is 48.4%.

Turning to “3-[3-(7-Ammonium-nido-m-carboran-1-yl)propan-1-yl]-thymidine”, the Phosphorylation rate with L929 (Mus musculus) amounted to 64.6%.
